In ChEMBL document CHEMBL1125182, “A new class of analogues of the bifunctional radiosensitizer alpha-(1-aziridinylmethyl)-2-nitro-1H-imidazole-1-ethanol (RSU 1069): the cycloalkylaziridines” (J Med Chem, 1991):

How the values were obtained:
[1] = (§1) IC50 of oxic to that of IC50 of hypoxic was determined in V79 cells; hypoxia selective cytotoxicity.; assay type: functional, Cricetulus griseus
Procedure, shortened: (§2)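 V79-171b Chinese hamster cells in RPMI 1640 with 10% fetal calf serum, plated and incubated ca. 18 h at 37 °C, then exposed to a range of compound concentrations for 1 h at 37 °C under oxic or hypoxic conditions. Cells rinsed, colonies grown; ratio taken as IC50(oxic)/IC50(hypoxic). Means of replicate experiments agreeing within ±20%.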

Cricetulus griseus = organism: Cricetulus griseus; assay: The efficiency of radiosensitization is the concentration required to give an SER of 1.6 (in vitro); assay type: functional
Procedure, shortened: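 Chinese hamster V79-171b monolayers in RPMI 1640 with 10% FCS, plated ~18 h at 37 °C. Made hypoxic with 95% N2/5% CO2 for 1 h, then given X-rays (320 kV, ~1.5 Gy/min) at room temperature. Drug removed after irradiation; colonies of ≥50 cells scored after 6-7 days. SER is the dose ratio for 25% survival on hypoxic curves ±compound; C1.6 read from SER-versus-concentration plot.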

[2] = Partition coefficient measured between octanol and 0.05 M NH4PO4 (pH 7.4) using shake-flask method; assay type: physicochemical; settings: octanol/0.05 M NH4PO4 buffer
[3] = Sensitizer enhancement ratio(SER) determined at the maximum nontoxic dose by measuring the number of cells killed at a conc 3 mM (in vitro); assay type: functional, Cricetulus griseus
Procedure, shortened: (§3)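 V79-171b cells in RPMI 1640 with 10% FCS, held at maximum nontoxic drug level. Made hypoxic by 95% N2/5% CO2 purge for 1 h, then X-irradiated at room temperature (320 kV, ca. 1.5 Gy/min). Drug medium replaced and colonies (≥50 cells) scored at 6-7 days, 37 °C. SER = ratio of doses giving 25% survival on hypoxic curves without vs with drug.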

[4] = Sensitizer enhancement ratio(SER) determined at the maximum nontoxic dose by measuring the number of cells killed at a conc 10 mM (in vitro); assay type: functional, Cricetulus griseus
[5] = Plating efficiency of drug treated irradiated tumors relative to irradiated only group; assay type: ADME
Procedure, shortened: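 Mice bearing KHT fibrosarcoma (200–500 mg, hypoxic fraction ca. 20%) given vehicle or compound ip 30–120 min before 15 Gy X-rays. Tumours were excised 18 h later, dissociated to single cells and plated in soft agar. Colonies were stained and counted after 12–16 days. Plating efficiency is relative to the irradiated-only group.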

Mus musculus = assay: In vivo radiosensitizing activity measured as maximum tolerated dose in mice.; assay type: functional
[6] = Sensitizer enhancement ratio(SER) determined at the maximum nontoxic dose by measuring the number of cells killed at a conc 0.38 mM (in vitro); assay type: functional, Cricetulus griseus; procedure, shortened: as §3
[7] = Sensitizer enhancement ratio(SER) determined at the maximum nontoxic dose by measuring the number of cells killed at a conc […] (in vitro); assay type: functional, Cricetulus griseus; procedure, shortened: as §3
[8] = Sensitizer enhancement ratio(SER) determined at the maximum nontoxic dose by measuring the number of cells killed at a conc 0.75 mM (in vitro); assay type: functional, Cricetulus griseus
V79 = assay: as §1; assay type: functional; settings: Cricetulus griseus; procedure, shortened: as §2
[9] = Sensitizer enhancement ratio(SER) determined at the maximum nontoxic dose by measuring the number of cells killed at a conc 1.5 mM (in vitro); assay type: functional, Cricetulus griseus; procedure, shortened: as §3
[10] = Sensitizer enhancement ratio(SER) determined at the maximum nontoxic dose by measuring the number of cells killed at a conc 2 mM (in vitro); assay type: functional, Cricetulus griseus
[11] = Sensitizer enhancement ratio(SER) determined at the maximum nontoxic dose by measuring the number of cells killed at a conc 3.0 mM (in vitro)
[12] = Sensitizer enhancement ratio(SER) determined at the maximum nontoxic dose by measuring the number of cells killed at a conc 1.9 (in vitro); assay type: functional, Cricetulus griseus; procedure, shortened: as §3

Structure (SMILES) | Hypoxic selectivity ratio (IC50 oxic / IC50 hypoxic) [1] | C1.6 (Cricetulus griseus) [mM] | logD [2] | SER [3] | Fold reduction [5] | MTD (Mus musculus) [mg/kg] | other results
CCOC(=O)C1CCC2C(C1)N2CC(O)Cn1ccnc1[N+](=O)[O-] (stereo unspecified) | 1.1 | 3 | 1.13 | 2 |  |  | 
O=C(O)C1CCN1CC(O)Cn1ccnc1[N+](=O)[O-] (stereo unspecified) | 1 |  | -2.02 |  |  |  | SER [4]: 2.3
O=[N+]([O-])c1nccn1CC(O)CNC1COCC[C@@H]1Br (stereo partly specified) | 1.2 | 1.8 | -0.17 | 1.8 | 13 | 1500 | 
O=[N+]([O-])c1nccn1CC(O)CN1C2CCc3ccccc3C21 (stereo unspecified) | 1.2 |  | 2.15 |  |  |  | SER [6]: 1.2
O=[N+]([O-])c1nccn1CC(O)CN1C2CCCC21 (stereo unspecified) | 2 | 0.48 | 0.37 |  | 6.1 | 450 | SER [7]: 2
O=[N+]([O-])c1nccn1CC(O)CNC1CCCC[C@@H]1Br (stereo partly specified) | 2.5 | 0.35 | 1.21 |  | 4.5 | 700 | SER [8]: 2.4
O=[N+]([O-])c1nccn1CC(O)CN1CC1 (stereo unspecified) | 50 | 0.33 | 0.33 |  | 6.7 | 100 | SER [7]: 1.9
O=[N+]([O-])c1nccn1CC(O)CN1C2CCOCC21 (stereo unspecified) |  |  | 0.07 |  | 5.7 | 800 | SER [7]: 1.3; Cytotoxicity (V79): Unstable
O=[N+]([O-])c1nccn1CC(O)CN1C2CCCCCCC21 (stereo unspecified) | 1.2 | 0.75 | 1.84 | 2.1 | 2.6 | 500 | 
CC1CCCC2C1N2CC(O)Cn1ccnc1[N+](=O)[O-] (stereo unspecified) | 1 | 0.75 | 1.55 |  | 2.1 | 500 | SER [9]: 2
O=[N+]([O-])c1nccn1CC(O)CN1C2C3CCC(C3)C21 (stereo unspecified) | 1.4 | 3 | 1.6 | 1.6 |  |  | 
O=[N+]([O-])c1nccn1CC(O)CNC1C2CCC(C2)[C@@H]1Br (stereo partly specified) | 1.3 | 0.35 | 1.36 | 2.1 |  |  | 
O=[N+]([O-])c1nccn1CC(O)CN1CCC1 (stereo unspecified) | 1 |  | -1.51 |  |  |  | SER [10]: 2
O=[N+]([O-])c1nccn1CC(O)CN1C2CCCCCC21 (stereo unspecified) | 1.4 | 1 | 1.44 | 1.7 |  |  | 
COC(=O)C1CCN1CC(O)Cn1ccnc1[N+](=O)[O-] (stereo unspecified) | 1 |  | -0.29 |  |  |  | SER [11]: 2.1
O=[N+]([O-])c1nccn1CC(O)CN1C2CCCCC21 (stereo unspecified) | 1.6 | 0.35 | 1.07 |  | 3.91 | 400 | SER [12]: 1.9
O=[N+]([O-])c1nccn1CC(O)CNC1CCC[C@H]1Br (stereo partly specified) | 2.5 | 0.75 | 0.43 |  | 4.3 | 1000 | SER [9]: 2.3
